Compound activity (PubChem BioAssay)
Hits are enriched below; roughly 2.5% of the tested compounds scored in any of these assays.
TAG inh: inhibitors of triacylglycerol accumulation | H9c2 cells, Nile Red lipid (TAG) fluorescence; cells loaded with 200 µM oleic acid | 230,000 compounds, 0.66% hits | inhibition, % at 12.5 µM;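 active means pattern-corrected inhibition of lipid staining of at least 50% with the nuclear-stain viability signal not falling by more than 50%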;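 further: 0% = DMSO wells and 100% = triacsin C control wells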
SMARCA2 act: activators of SMARCA2 function; activation, % at 9.1 µM; 370,000 compounds, 1% hits; MG213 cells, MMTV-luciferase reporter, dexamethasone, overnight; in the data active means activation above about 7.8%;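 further: 0% = vehicle wells and 100% = reference activator wells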
Vif inh: inhibitors of HIV Vif. HEK293T cells, Vif self-association by quenched fluorescence, imaging, 24 h. inhibition, % at 7.49 µM. 340,000 compounds, 0.35% hits; in the data active means inhibition above about 50%, passing the limit was not always enough; inconclusive means no clear call, values can overlap the other calls; inactive means below about 31%
SR-BI DiI inh: blocks mouse SR-BI lipid uptake from DiI-HDL; Q61009; ldlA[mSR-BI] CHO cells, DiI-HDL uptake fluorescence, 3 h; inhibition, % at 12.5 µM; 320,000 compounds, 0.96% hits;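 active means mean replicate inhibition of at least 70% and a set share of replicates each scoring 70 or more; inconclusive means meets just one of the two criteria; inactive means fails both criteria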;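 further: 0% = median of neutral control wells and 100% = median of positive control wells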
Target sequence (Q61009 whole entry, looked up): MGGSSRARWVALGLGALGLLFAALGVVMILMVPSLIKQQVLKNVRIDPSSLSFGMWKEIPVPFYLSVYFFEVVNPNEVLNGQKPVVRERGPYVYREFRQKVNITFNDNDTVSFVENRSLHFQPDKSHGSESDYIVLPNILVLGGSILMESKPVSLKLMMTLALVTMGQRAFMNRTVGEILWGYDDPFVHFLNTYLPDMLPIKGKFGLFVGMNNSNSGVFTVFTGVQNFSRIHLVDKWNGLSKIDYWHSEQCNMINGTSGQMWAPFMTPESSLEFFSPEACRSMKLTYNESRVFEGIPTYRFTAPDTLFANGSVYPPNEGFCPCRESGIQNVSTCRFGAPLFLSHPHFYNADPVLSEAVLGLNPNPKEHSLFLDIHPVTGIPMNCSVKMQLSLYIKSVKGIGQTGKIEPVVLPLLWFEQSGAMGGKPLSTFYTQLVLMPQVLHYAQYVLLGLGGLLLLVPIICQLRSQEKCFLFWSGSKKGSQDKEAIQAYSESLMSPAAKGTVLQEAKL
SR-BI DiI-HDL act: enhances SR-BI lipid uptake from DiI-HDL | activation, % at 12.5 µM | CHO ldlA[mSR-BI] cells, DiI-HDL uptake fluorescence, 3 h; 100 = double the neutral-control signal | 320,000 compounds, 0.096% hits | AID 504775;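 active means mean replicate activation of at least 60% and every replicate at or above 60%; inconclusive means mean or all-replicate condition met, but not both; inactive means mean below 60% and not all replicates reaching 60%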;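 further: 0% = median plate neutral-control signal and 100% = twice that signal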
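Test system: SR-BI-overexpressing, LDLR-lacking CHO cells. Measured by: DiI fluorescence, bottom read. Medium: Ham's F12 with 0.5% BSA, HEPES 25 mM, pH 7.4. Timing: 3 h uptake period with compound, 37 °C.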
SMARCA2 conf: confirmation of SMARCA2 (BRM) function activators | AID 652260 | activation, % at 9.1 µM | 3,500 compounds, 30% hits | MG213 cells, MMTV-luciferase with dexamethasone, luminescence, overnight; MG213 cells expressing E1A, Rb sequestered; DMSO wells 0%, reference activator 100% | shares compounds with SMARCA2 act;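 active means activation above its plate's cutoff, the mean activation of tested wells plus 3 SD, cut at about 7.9% in these data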
GAL4-VP16 Luc: GAL4-VP16 reporter activation counter-screen; shares compounds with SMARCA2 act; HEK293 GAL4-VP16 pG5luc reporter, luciferase luminescence; scaled: DMSO wells 0%, SAHA wells 100%; activation, % at 9.1 µM; 3,500 compounds, 41% hits; AID 686939;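 active means activation above the solvent-only control well mean plus 3 SD, averaged across control plates, cut at about 5.2% in these data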
Numbers without * were called inactive; u = inconclusive; x = no result shown.

SMILES	TAG inh	SMARCA2 act	Vif inh	SR-BI DiI inh	SR-BI DiI-HDL act	SMARCA2 conf	GAL4-VP16 Luc
CCOCCn1c(CN2CCCCC2)nc2c1c(=O)n(C)c(=O)n2C	-5	8.1*	-1	3	-3	0	0
O=S(=O)(c1ccc(F)cc1)N1CCCc2nc(-c3ccccc3)ccc21	x	-5	x	x	x	x	x
Cc1occc1C(=O)NNC(=O)C1CC1	-1	9.5*	x	x	x	6	1
Cn1c(N)c(C(=O)COC(=O)C2Cc3ccccc3CN2S(C)(=O)=O)c(=O)n(C)c1=O (stereo not given)	5	8.4*	-1	x	x	-4	1
COc1ccc([C@H]2CC(=O)C=C(c3cccc(C(C)C)c3)C2)cc1	x	0	10	19	-19	x	x
CC(=O)c1cc(-c2csc(C=O)c2)c(=O)n2c1CCC2	x	0	x	x	x	x	x
CN(Cc1ccccc1)C(=O)c1cc(-c2ccc(Br)cc2)on1	x	8.1*	4	-23	23	3	5.3*
COc1cccc2cc(NC(=O)C3CCCCC3)c(=O)oc12	x	12*	8	-8	8	7.8*	10*
Cc1ccc(-n2c(SCC(N)=O)nc3c(c2=O)C2(CCCC2)Cc2ccccc2-3)cc1	x	8.0*	-9	-30	30	-2	-1
CCOC(=O)N[C@H](C(=O)N1CCC[C@H]1C(=O)NC1CCCC1)c1ccccc1	x	0	x	x	x	x	x
O=C(Nc1ccc(F)cc1)OCc1cn(Cc2cccc(C(F)(F)F)c2)nn1	x	1	x	x	x	x	x
Cc1cccc(-c2cccc3c4c([nH]c23)[C@@H]2C[C@H](N(C)C(=O)Nc3ccccc3)[C@H]([C@H](C)O)C(=O)N2CC4)c1	x	9.2*	x	x	x	-4	-1
CCOc1ccc(C(=O)Nc2nnc(C)s2)cc1OCC	x	0	6	61	-61	x	x
Cc1ccc([N+](=O)[O-])cc1-c1ccc(/C=N/NC(=O)c2cc3c(ccc4ccccc43)o2)o1	x	2	x	61	-61	x	x
CCOc1cccc(/C=N\NC(=O)Cc2cccs2)c1O	x	-4	x	x	x	x	x
COn1c(-c2ccccc2)nc2c1CCc1nonc1-2	-6	x	8	-8	8	x	x
CCOC(=O)N1CCC(N2C(=O)c3ccc(C(=O)Nc4ccc(OC)cc4)cc3C2=O)CC1	x	0	1	16	-16	x	x
NC(=O)C1CC(=O)N(c2ccc(OCc3c(Cl)cccc3Cl)cc2)C1 (stereo not given)	x	8.7*	8	-322	u	-5	1
COc1ccc2c(c1)c1ccccc1n2C	-2	8.9*	18	-40	40	-2	2
CC1Cc2ccccc2N1C(=O)COC(=O)/C=C/c1ccc(F)cc1 (stereo not given)	-18	3	16	2	-2	x	x
COC(=O)N/N=C(\C)c1cccs1	2	-1	-7	-12	12	x	x
C/C(=N\NC(=O)c1cccs1)c1ccncc1	x	9.5*	x	-16	16	4	1
CCOC(=O)c1c(NC(=O)C(NCCN(C)C)c2ccccc2)sc2c1CCCC2 (stereo not given)	x	13*	-1	6	-6	-14	4
O=C(O)[C@@H]1C[C@@H](O)CN1	x	-3	x	x	x	x	x
CN1/C(=C\C(=O)c2cccnc2)Sc2ccccc21	x	13*	-2	25	-25	6	9.1*
SMILES	TAG inh	SMARCA2 act	Vif inh	SR-BI DiI inh	SR-BI DiI-HDL act	SMARCA2 conf	GAL4-VP16 Luc
COC(=O)[C@]12C[C@H](CC(=O)N3CCCCC3)C(=O)N(Cc3ccc4c(c3)OCO4)C1=C[C@H](C(C)(C)C)O[C@@H]2C	x	-6	x	x	x	x	x
Brc1ccc(-c2cn3ccccc3n2)cc1	4	15*	-9	17	-17	3	11*
Cc1ccc(CSCC(Nc2ccc(C(=O)O)cc2[N+](=O)[O-])C(=O)O)cc1 (stereo not given)	x	9.0*	21	-12	12	0	-1
COc1ccc(NC(=O)CSc2ccccc2)c([N+](=O)[O-])c1	-5	8.4*	22	x	x	3	5
O=C(C[C@H]1C/C=C\C[C@H](NC(=O)OCC2c3ccccc3-c3ccccc32)C(=O)O[C@@H](c2ccccc2)CNC1=O)NCCO	-22	-4	x	41	-41	x	x
CN1CCN(C2=C(NS(=O)(=O)c3cccs3)C(=O)c3ccccc3C2=O)CC1	16	-2	-1	14	-14	x	x
Cn1c(SCCc2ccccc2)nnc1-c1ccco1	x	9.4*	x	x	x	6	5
Cc1ccc(-n2c(SCC(=O)c3ccc(-c4ccccc4)cc3)nnc2-c2ccc(C(C)(C)C)cc2)cc1	x	-3	x	x	x	x	x
COC(=O)C1=C(C)N(Cc2cccc(C(F)(F)F)c2)C(=NCc2ccc3c(c2)OCO3)NC1c1ccccc1C(F)(F)F (stereo not given)	x	3	x	x	x	x	x
O=C(COC(=O)Cn1nnc2ccccc21)NC1CCCC1	x	9.9*	-11	-15	15	1	1
COc1ccccc1N1CCN(C(=O)C2CCN(S(=O)(=O)c3ccc(F)cc3)CC2)CC1	15	8.8*	-7	10	-10	1	0
CCOC(=O)N1CCN(C(=O)CSc2nc3nc(C)cc(C)n3n2)CC1	4	-4	-12	-6	6	x	x
Cc1ccc(S(=O)(=O)N2CCOCC2)cc1C(=O)NCc1cccnc1	x	10*	10	-7	7	0	1
COc1cc(-c2nc3ccccc3nc2-c2ccc(O)c(OC)c2)ccc1O	x	-3	-2	7	-7	x	x
Cc1ccc(C(=O)NNC(=O)c2ccc(S(=O)(=O)N3CCCCC3)cc2)cc1	1	0	8	52	-52	x	x
O=C(CCC1CCCCC1)NCCN1CCOCC1	x	1	7	-11	11	x	x
Cc1cc(C)c(S(=O)(=O)N2CCOC23CCN(S(C)(=O)=O)CC3)c(C)c1	4	14*	14	x	x	-3	1
O=c1c2c(nc3cc(-c4ccc(F)cc4)[nH]n13)CCC2	x	12*	0	-42	42	13*	12*
Fc1ccccc1/C=N/Nc1ncnc2nc[nH]c12	10	9.6*	x	-20	20	17*	5.8*
O=C(NCc1ccccc1)N1CCC(c2nc3ccc(Cl)cc3[nH]2)CC1	x	2	x	x	x	x	x
COc1ccc(/C=C/C(=O)c2cc(F)ccc2OC(=O)c2ccc(OC)c(OC)c2)cc1OC	17	-1	4	25	-25	x	x
O=C(CCCc1nc2ccccc2s1)Nc1nccs1	-28	-1	12	22	-22	x	x
Cc1cc(C)cc(OCC(=O)Nc2cccc(-c3nc4ncccc4o3)c2)c1	12	8.6*	-1	17	-20	-1	1
N#CCN1C(=S)N=C(Nc2cccc(Cl)c2)C12CCCCC2	-1	1	4	-7	7	x	x
